Measured values taken from ChEMBL document CHEMBL1138829, “Conformationally constrained analogues of diacylglycerol. 21. A solid-phase method of synthesis of diacylglycerol lactones as a prelude to a combinatorial approach for the synthesis of protein kinase C isozyme-specific ligands” (J Med Chem, 2004).

How the values were obtained:
[1] = target: T1, Protein kinase C alpha type (Homo sapiens, UniProt P17252); assay: (§1) Displacement of [20-3H]phorbol-12,13-dibutyrate (PDBu) from a recombinant protein kinase C alpha with phosphatidylserine
Outline: (§2)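 Competition binding against [20-3H]PDBu using intact recombinant single isozyme PKC-alpha in presence of phosphatidylserine; tested as crude resin-cleaved and purified samples. ID50 obtained by least-squares fit of theoretical sigmoidal competition curve; Ki calculated from ID50 via standard relationship.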

[2] = target: T1, Protein kinase C alpha type; assay: as §1; outline: as §2; remark: listed apart in the source
[3] = Partition coefficient (logP); format: physicochemical; conditions: octanol/water
[4] = target: T1, Protein kinase C alpha type; assay: as §1; outline: as §2; remark: listed apart in the source

| SMILES | Ki [1] [nM] | Ki [2] [nM] | logP [3] | Ki [4] [nM] |
| --- | --- | --- | --- | --- |
| CCCCCCCCC/C=C1/CC(CO)(COC(=O)c2ccc(-c3ccccc3)cc2)OC1=O (configuration not stated) | 19.1 | 52.4 | 6.61 |  |
| CCCCCCCC/C=C1/CC(CO)(COC(=O)Cc2ccccc2)OC1=O (configuration not stated) | 43.3 |  | 4.61 | 145 |
| CCCCCCCCC/C=C1/CC(CO)(COC(=O)c2ccccc2)OC1=O (configuration not stated) | 20.3 | 37 | 4.85 |  |
| CCCCCCCC/C=C1/CC(CO)(COC(=O)c2ccccc2)OC1=O (configuration not stated) | 25.7 |  | 4.36 | 45.6 |
| CCCCCCCC/C=C1/CC(CO)(COC(=O)c2ccc(-c3ccccc3)cc2)OC1=O (configuration not stated) | 28 |  | 6.12 | 41.8 |
| O=C1OC(CO)(COC(=O)c2ccccc2)C/C1=C/c1ccc(-c2ccccc2)cc1 (configuration not stated) | 14.1 |  | 3.9 | 41 |
| O=C(Cc1ccccc1)OCC1(CO)C/C(=C/c2ccc(-c3ccccc3)cc2)C(=O)O1 (configuration not stated) | 48 |  | 4.15 | 152 |
| CCCCCCCCC/C=C1/CC(CO)(COC(=O)Cc2ccccc2)OC1=O (configuration not stated) | 43.8 | 92.5 | 5.1 |  |
| O=C1OC(CO)(COC(=O)c2ccc(-c3ccccc3)cc2)C/C1=C/c1ccc(-c2ccccc2)cc1 (configuration not stated) | 22.7 |  | 5.66 | 83.9 |
